Assay results from ChEMBL document CHEMBL1151708, “Isoflavonoid glycosides from the roots of Baphia bancoensis” (2008).
In brackets after ≈: the same amount, converted by molar mass.

How the values were obtained:
Type in all cases: functional
[1] = tested on: Escherichia coli; assay: Antibacterial activity against Escherichia coli ATCC 25922 after 18 hrs by liquid microdilution method; details: ATCC 25922, 18 h
Method in brief: (§1)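 Broth microdilution MIC. Compound dissolved in MeOH at 512 µg/mL, serially diluted 2-fold in Mueller-Hinton medium to 1–128 µg/mL. Each dilution added to wells of Mueller-Hinton medium with standard inoculum; final MeOH below 6%. Plates sealed, agitated, incubated 37 °C, 18 h. MIC is the lowest concentration giving no colour change. Run in triplicate.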

[2] = tested on: Staphylococcus aureus; assay: Antibacterial activity against Staphylococcus aureus ATCC 2523 after 18 hrs by liquid microdilution method; details: ATCC 2523, 18 h; method in brief: as §1
[3] = tested on: Pseudomonas aeruginosa; assay: Antibacterial activity against Pseudomonas aeruginosa ATCC 27853 after 18 hrs by liquid microdilution method; details: ATCC 27853, 18 h; method in brief: as §1
[4] = tested on: Enterococcus faecalis; assay: Antibacterial activity against Enterococcus faecalis ATCC 29212 after 18 hrs by liquid microdilution method; details: ATCC 29212, 18 h; method in brief: as §1

| MIC [1] | MIC [2] | MIC [3] | MIC [4] | Compound |
| --- | --- | --- | --- | --- |
| 390 µM (≈ 128 µg/mL) | 97.5 µM (≈ 32 µg/mL) | 195 µM (≈ 64 µg/mL) | 97.5 µM (≈ 32 µg/mL) | COc1ccc(-c2coc3cc(O)c(OC)c(OC)c3c2=O)cc1 |
| > 196 µM | 48.4 µM (≈ 30.8 µg/mL) | 196 µM (≈ 125 µg/mL) | 48.4 µM (≈ 30.8 µg/mL) | COc1ccc(-c2coc3cc(O[C@@H]4O[C@H](CO[C@@H]5O[C@@H](C)[C@H](O)[C@@H](O)[C@H]5O)[C@@H](O)[C@H](O)[C@H]4O)c(OC)c(OC)c3c2=O)cc1 |
| > 135 µM | > 135 µM | > 135 µM | > 135 µM | COc1ccc(-c2coc3cc(O[C@@H]4O[C@H](CO[C@@H]5O[C@@H](C)[C@H](O)[C@@H](O)[C@H]5O)[C@@H](O)[C@H](O[C@@H]5O[C@H](CO[C@@H]6O[C@@H](C)[C@H](O)[C@@H](O)[C@H]6O)[C@@H](O)[C@H](O)[C@H]5O)[C@H]4O)c(OC)c(OC)c3c2=O)cc1 |
